ChEMBL document CHEMBL3045880, “Design and syntheses of novel N-(benzothiazol-5-yl)-4,5,6,7-tetrahydro-1H-isoindole-1,3(2H)-dione and N-(benzothiazol-5-yl)isoindoline-1,3-dione as potent protoporphyrinogen oxidase inhibitors” (J Agric Food Chem, 2011)

Key:
Brassica juncea [1] = experiment: Herbicidal activity against Brassica juncea assessed as growth inhibition at 150 g/ha postemergence treatment measured after 15 days by Greenhouse test; assay type: functional; details: post-emergence, 360 h, read-out: GI
Procedure, shortened: (§1)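 Test compounds were made up as 100 g/L emulsifiable concentrates (DMF solvent, Tween-80 emulsifier) and diluted with water. About 20 seeds were sown 1–3 cm deep in clay soil (pH 6.5, 1.6% organic matter) in 9.5 cm pots, kept at 15–30 °C and 50% RH. Postemergence spray was applied to dicots at the 2-leaf stage and monocots at the 1-leaf stage. Controls were untreated and solvent-treated. Injury was scored visually at 15 days, with three replicates.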

[2] = molecular target: T1, Protoporphyrinogen oxidase (Homo sapiens) (UniProt P50336); experiment: Inhibition of Homo sapiens (human) recombinant protoporphyrinogen oxidase by fluorescence detection
T1 sequence (whole entry): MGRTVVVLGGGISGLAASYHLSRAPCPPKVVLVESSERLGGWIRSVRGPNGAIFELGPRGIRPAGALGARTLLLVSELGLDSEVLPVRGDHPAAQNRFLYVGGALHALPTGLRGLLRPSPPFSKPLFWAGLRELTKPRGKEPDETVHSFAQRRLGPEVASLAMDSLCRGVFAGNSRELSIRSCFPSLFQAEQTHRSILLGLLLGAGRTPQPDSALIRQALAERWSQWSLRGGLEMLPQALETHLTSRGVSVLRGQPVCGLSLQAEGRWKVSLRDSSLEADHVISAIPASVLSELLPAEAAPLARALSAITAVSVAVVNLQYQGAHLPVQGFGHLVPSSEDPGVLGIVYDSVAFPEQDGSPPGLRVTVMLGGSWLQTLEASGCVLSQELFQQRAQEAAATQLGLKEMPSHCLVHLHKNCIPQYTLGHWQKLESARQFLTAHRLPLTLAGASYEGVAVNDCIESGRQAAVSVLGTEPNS

Amaranthus retroflexus [3] = experiment: Herbicidal activity against Amaranthus retroflexus assessed as growth inhibition at 150 g/ha postemergence treatment measured after 15 days by Greenhouse test; assay type: functional; details: post-emergence, 360 h, read-out: GI; procedure, shortened: as §1
Eclipta prostrata [4] = experiment: Herbicidal activity against Eclipta prostrata assessed as growth inhibition at 150 g/ha postemergence treatment measured after 15 days by Greenhouse test; assay type: functional; details: post-emergence, 360 h, read-out: GI; procedure, shortened: as §1
Echinochloa crus-galli [5] = experiment: Herbicidal activity against Echinochloa crus-galli (barnyard grass) assessed as growth inhibition at 150 g/ha postemergence treatment measured after 15 days by Greenhouse test; assay type: functional; details: post-emergence, 360 h, read-out: GI; procedure, shortened: as §1
Setaria faberi [6] = experiment: Herbicidal activity against Setaria faberi (Giant Foxtail) assessed as growth inhibition at 150 g/ha postemergence treatment measured after 15 days by Greenhouse test; assay type: functional; details: post-emergence, 360 h, read-out: GI; procedure, shortened: as §1
Digitaria sanguinalis [7] = experiment: Herbicidal activity against Digitaria sanguinalis (hairy crabgrass) assessed as growth inhibition at 150 g/ha postemergence treatment measured after 15 days by Greenhouse test; assay type: functional; details: post-emergence, 360 h, read-out: GI; procedure, shortened: as §1
Abutilon theophrasti [8] = experiment: Herbicidal activity against Abutilon theophrasti (velvetleaf) assessed as growth inhibition at 37.5 g/ha postemergence treatment measured after 15 days by Greenhouse test; assay type: functional; details: post-emergence, 360 h, read-out: GI
Procedure, shortened: (§2)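 Postemergence greenhouse pot test. About 20 seeds per pot, sown 1-3 cm deep in clay soil (pH 6.5, 1.6% organic matter). Plants grown at 15-30 °C and 50% relative humidity. Compounds were made up as 100 g/L emulsifiable concentrates in DMF with Tween-80, then diluted in water. Dicots were sprayed at the 2-leaf stage and monocots at the 1-leaf stage. Controls were untreated and solvent-treated. Injury was scored visually after 15 days, three replicates per treatment.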

Echinochloa crus-galli [9] = experiment: Herbicidal activity against Echinochloa crus-galli (barnyard grass) assessed as growth inhibition at 75 g/ha postemergence treatment measured after 15 days by Greenhouse test; assay type: functional; details: post-emergence, 360 h, read-out: GI; procedure, shortened: as §2
Brassica juncea [10] = experiment: Herbicidal activity against Brassica juncea assessed as growth inhibition at 37.5 g/ha postemergence treatment measured after 15 days by Greenhouse test; assay type: functional; details: post-emergence, 360 h, read-out: GI; procedure, shortened: as §2
Abutilon theophrasti [11] = experiment: Herbicidal activity against Abutilon theophrasti (velvetleaf) assessed as growth inhibition at 75 g/ha postemergence treatment measured after 15 days by Greenhouse test; assay type: functional; details: post-emergence, 360 h, read-out: GI; procedure, shortened: as §2
Amaranthus retroflexus [12] = experiment: Herbicidal activity against Amaranthus retroflexus assessed as growth inhibition at 75 g/ha postemergence treatment measured after 15 days by Greenhouse test; assay type: functional; details: post-emergence, 360 h, read-out: GI; procedure, shortened: as §2
Digitaria sanguinalis [13] = experiment: Herbicidal activity against Digitaria sanguinalis (hairy crabgrass) assessed as growth inhibition at 37.5 g/ha postemergence treatment measured after 15 days by Greenhouse test; assay type: functional; details: post-emergence, 360 h, read-out: GI; procedure, shortened: as §2
Eclipta prostrata [14] = experiment: Herbicidal activity against Eclipta prostrata assessed as growth inhibition at 75 g/ha postemergence treatment measured after 15 days by Greenhouse test; assay type: functional; details: post-emergence, 360 h, read-out: GI; procedure, shortened: as §2
Setaria faberi [15] = experiment: Herbicidal activity against Setaria faberi (Giant Foxtail) assessed as growth inhibition at 37.5 g/ha postemergence treatment measured after 15 days by Greenhouse test; assay type: functional; details: post-emergence, 360 h, read-out: GI; procedure, shortened: as §2
Amaranthus retroflexus [16] = experiment: Herbicidal activity against Amaranthus retroflexus assessed as growth inhibition at 37.5 g/ha postemergence treatment measured after 15 days by Greenhouse test; assay type: functional; details: post-emergence, 360 h, read-out: GI; procedure, shortened: as §2
Echinochloa crus-galli [17] = experiment: Herbicidal activity against Echinochloa crus-galli (barnyard grass) assessed as growth inhibition at 37.5 g/ha postemergence treatment measured after 15 days by Greenhouse test; assay type: functional; details: post-emergence, 360 h, read-out: GI; procedure, shortened: as §2
Digitaria sanguinalis [18] = experiment: Herbicidal activity against Digitaria sanguinalis (hairy crabgrass) assessed as growth inhibition at 75 g/ha postemergence treatment measured after 15 days by Greenhouse test; assay type: functional; details: post-emergence, 360 h, read-out: GI; procedure, shortened: as §2
Eclipta prostrata [19] = experiment: Herbicidal activity against Eclipta prostrata assessed as growth inhibition at 37.5 g/ha postemergence treatment measured after 15 days by Greenhouse test; assay type: functional; details: post-emergence, 360 h, read-out: GI; procedure, shortened: as §2
Brassica juncea [20] = experiment: Herbicidal activity against Brassica juncea assessed as growth inhibition at 75 g/ha postemergence treatment measured after 15 days by Greenhouse test; assay type: functional; details: post-emergence, 360 h, read-out: GI; procedure, shortened: as §2
Setaria faberi [21] = experiment: Herbicidal activity against Setaria faberi (Giant Foxtail) assessed as growth inhibition at 75 g/ha postemergence treatment measured after 15 days by Greenhouse test; assay type: functional; details: post-emergence, 360 h, read-out: GI; procedure, shortened: as §2
Abutilon theophrasti [22] = experiment: Herbicidal activity against Abutilon theophrasti (velvetleaf) assessed as growth inhibition at 150 g/ha postemergence treatment measured after 15 days by Greenhouse test; assay type: functional; details: post-emergence, 360 h, read-out: GI; procedure, shortened: as §1

SMILES	inhibition of growth at 150 g/ha (Brassica juncea [1])	Ki [2]	inhibition of growth at 150 g/ha (Amaranthus retroflexus [3])	inhibition of growth at 150 g/ha (Eclipta prostrata [4])	inhibition of growth at 150 g/ha (Echinochloa crus-galli [5])	inhibition of growth at 150 g/ha (Setaria faberi [6])	inhibition of growth at 150 g/ha (Digitaria sanguinalis [7])	also measured
CC(C)(C)OC(=O)CSc1nc2cc(N3C(=O)C4=C(CCCC4)C3=O)c(F)cc2s1	80%	180 nM	80%	80%	< 50%	< 50%	60%	–
COC(=O)Sc1nc2cc(N3C(=O)C4=C(CCCC4)C3=O)c(F)cc2s1	80%	80 nM	80%	80%	< 50%	< 50%	< 50%	–
COC(=O)CSc1nc2cc(N3C(=O)c4ccccc4C3=O)c(F)cc2s1	–	2250 nM	–	–	–	–	–	–
CCOC(=O)CSc1nc2cc(N3C(=O)C4=C(CCCC4)C3=O)c(Cl)cc2s1	< 50%	1660 nM	80%	60%	< 50%	< 50%	< 50%	–
COC(=O)CSc1nc2cc(N3C(=O)C4=C(CCCC4)C3=O)c(F)cc2s1	80%	1220 nM	80%	80%	60%	60%	60%	inhibition of growth at 37.5 g/ha (Abutilon theophrasti [8]): 80%; inhibition of growth at 75 g/ha (Echinochloa crus-galli [9]): 50%; inhibition of growth at 37.5 g/ha (Brassica juncea [10]): 50%; inhibition of growth at 75 g/ha (Abutilon theophrasti [11]): 80%; inhibition of growth at 75 g/ha (Amaranthus retroflexus [12]): 80%; inhibition of growth at 37.5 g/ha (Digitaria sanguinalis [13]): < 50%; inhibition of growth at 75 g/ha (Eclipta prostrata [14]): 80%; inhibition of growth at 37.5 g/ha (Setaria faberi [15]): < 50%; inhibition of growth at 37.5 g/ha (Amaranthus retroflexus [16]): 80%; inhibition of growth at 37.5 g/ha (Echinochloa crus-galli [17]): < 50%; inhibition of growth at 75 g/ha (Digitaria sanguinalis [18]): 50%; inhibition of growth at 37.5 g/ha (Eclipta prostrata [19]): 80%; inhibition of growth at 75 g/ha (Brassica juncea [20]): 50%; inhibition of growth at 75 g/ha (Setaria faberi [21]): < 50%
CC(C)OC(=O)CSc1nc2cc(N3C(=O)c4ccccc4C3=O)c(F)cc2s1	–	1500 nM	80%	60%	< 50%	< 50%	< 50%	inhibition of growth at 150 g/ha (Abutilon theophrasti [22]): 80%
CCCOC(=O)CSc1nc2cc(N3C(=O)c4ccccc4C3=O)c(F)cc2s1	–	1240 nM	80%	–	< 50%	50%	< 50%	inhibition of growth at 150 g/ha (Abutilon theophrasti [22]): 80%
CCOC(=O)C(C)Sc1nc2cc(N3C(=O)C4=C(CCCC4)C3=O)c(Cl)cc2s1 (stereo unspecified)	< 50%	800 nM	60%	60%	< 50%	< 50%	< 50%	–
COC(=O)Sc1nc2cc(N3C(=O)C4=C(CCCC4)C3=O)c(Cl)cc2s1	< 50%	520 nM	60%	60%	< 50%	< 50%	< 50%	–
CCOC(=O)CCSc1nc2cc(N3C(=O)C4=C(CCCC4)C3=O)c(Cl)cc2s1	60%	320 nM	60%	60%	< 50%	< 50%	< 50%	–
CCOC(=O)C(C)Sc1nc2cc(N3C(=O)c4ccccc4C3=O)c(F)cc2s1 (stereo unspecified)	–	132000 nM	–	–	–	–	–	–
CCOC(=O)C(C)(C)Sc1nc2cc(N3C(=O)C4=C(CCCC4)C3=O)c(Cl)cc2s1	< 50%	1660 nM	80%	60%	< 50%	< 50%	< 50%	–
CCOC(=O)CCCSc1nc2cc(N3C(=O)C4=C(CCCC4)C3=O)c(Cl)cc2s1	< 50%	750 nM	80%	60%	< 50%	< 50%	< 50%	–
COC(=O)CSc1nc2cc(N3C(=O)C4=C(CCCC4)C3=O)c(Cl)cc2s1	< 50%	3920 nM	60%	60%	< 50%	< 50%	< 50%	–
CCOC(=O)Sc1nc2cc(N3C(=O)C4=C(CCCC4)C3=O)c(Cl)cc2s1	< 50%	470 nM	50%	50%	< 50%	< 50%	< 50%	–
CCOC(=O)CCSc1nc2cc(N3C(=O)c4ccccc4C3=O)c(F)cc2s1	–	5520 nM	–	–	–	–	–	–
CCOC(=O)CSc1nc2cc(N3C(=O)C4=C(CCCC4)C3=O)c(F)cc2s1	< 50%	250 nM	80%	50%	60%	60%	60%	–
CCOC(=O)CCSc1nc2cc(N3C(=O)c4ccccc4C3=O)c(Cl)cc2s1	–	3760 nM	–	–	–	–	–	–
CCOC(=O)C(C)Sc1nc2cc(N3C(=O)c4ccccc4C3=O)c(Cl)cc2s1 (stereo unspecified)	–	85900 nM	–	–	–	–	–	–
CCOC(=O)CCSc1nc2cc(N3C(=O)C4=C(CCCC4)C3=O)c(F)cc2s1	80%	110 nM	80%	80%	50%	< 50%	50%	–
CCOC(=O)Sc1nc2cc(N3C(=O)c4ccccc4C3=O)c(F)cc2s1	–	510 nM	80%	80%	< 50%	< 50%	< 50%	inhibition of growth at 150 g/ha (Abutilon theophrasti [22]): 80%
CC(C)OC(=O)CSc1nc2cc(N3C(=O)C4=C(CCCC4)C3=O)c(F)cc2s1	60%	210 nM	80%	80%	60%	50%	60%	–
CCOC(=O)C(C)Sc1nc2cc(N3C(=O)C4=C(CCCC4)C3=O)c(F)cc2s1 (stereo unspecified)	80%	290 nM	80%	80%	60%	60%	60%	–
CCCOC(=O)CSc1nc2cc(N3C(=O)C4=C(CCCC4)C3=O)c(F)cc2s1	60%	280 nM	80%	80%	60%	< 50%	60%	–
